Rows were chosen to be rich in hits. Some 3.5% of all compounds tested hit in one or more screens of this group.
MrgX1 antag – human MrgX1 receptor antagonism, primary screen. MRGX1-HEK293 calcium flux, Fluo-4, BAM8-22 antagonism; stronger effect = lower value. B-score at 10 µM. 310,000 compounds, 1.3% hits. Q96LB2;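 active = calcium-response B-score plate-corrected more than 3 library SD below zero, starting fluorescence within 5 deviations, no agonist response on first addition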;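 note: peak minus trough fluorescence over baseline after final BAM8-22 challenge near maximal dose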
Target sequence (Q96LB2 whole entry, looked up): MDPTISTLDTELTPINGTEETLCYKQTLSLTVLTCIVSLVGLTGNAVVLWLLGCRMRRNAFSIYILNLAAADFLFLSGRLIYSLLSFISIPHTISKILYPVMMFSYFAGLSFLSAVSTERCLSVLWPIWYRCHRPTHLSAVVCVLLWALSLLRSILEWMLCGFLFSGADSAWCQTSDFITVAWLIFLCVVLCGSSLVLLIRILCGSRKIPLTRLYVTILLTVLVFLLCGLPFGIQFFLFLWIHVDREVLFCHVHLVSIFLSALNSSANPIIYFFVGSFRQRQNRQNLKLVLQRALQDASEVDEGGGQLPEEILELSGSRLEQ
MrgX1 PAM – allosterically activates human MrgX1 receptor signaling; 310,000 compounds, 0.63% hits; Q96LB2; B-score at 10 µM; AID 588675; MrgX1-HEK293, Fluo-4 calcium flux, FDSS; stronger effect = higher value;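 active = plate-corrected calcium response at least 3 library SD above typical, normal starting fluorescence, not activating the receptor alone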;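 note: compound read alongside a low EC10 to EC30 dose of BAM8-22 agonist; peak minus trough fluorescence over baseline measured at the second addition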
MrgX1 ag – human MrgX1 receptor agonism, primary screen. 310,000 compounds, 0.44% hits. MrgX1-HEK293 cells, Fluo-4 calcium fluorescence, agonist mode; stronger effect = higher value. B-score at 10 µM. Q96LB2;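 active = calcium response B-score plate-corrected fluorescence ratio at least 3 library SD, with starting fluorescence B-score inside 5 SD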
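Test system: HEK293 cells stably expressing human MrgX1 receptor; Input: fifteen thousand cells per well; Dosing: compound delivered in addition one of three; Schedule: overnight seeding, then 1 h dark dye loading; Technique: Fluo-4 NW calcium fluorescence; Measure: B-scored fluorescence response ratio; Controls: positive and negative controls per plate.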
RGS4 inh – inhibitors of human RGS4; P49798; 310,000 compounds, 0.45% hits; AID 463165; HEK293 M3R/RGS4 inducible, Fluo-4 calcium flux; stronger effect = higher value; triggered by carbachol at its EC20; B-score at 10 µM;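 active = B-score, a plate-corrected calcium signal, over three deviations above library mean, with baseline fluorescence within five deviations of library mean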;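 note: RGS4 expression induced by doxycycline in cells with stable M3 receptor; B-score is computed from the integrated fluorescence ratio over baseline after carbachol; higher B-score means a larger calcium signal and so more RGS4 inhibition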
Target sequence (P49798 whole entry, looked up): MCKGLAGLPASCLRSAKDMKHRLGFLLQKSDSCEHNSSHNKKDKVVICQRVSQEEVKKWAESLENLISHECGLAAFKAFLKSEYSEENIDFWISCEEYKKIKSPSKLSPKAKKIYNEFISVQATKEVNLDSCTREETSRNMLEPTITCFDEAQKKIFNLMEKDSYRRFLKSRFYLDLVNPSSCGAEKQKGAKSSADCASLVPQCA
RGS4 pot – potentiators or activators of RGS4 | AID 463111 | 310,000 compounds, 0.92% hits | B-score at 10 µM | HEK293 M3R/inducible RGS4, carbachol calcium flux Fluo4; stronger effect = lower value;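 active = B-score of the integrated calcium signal more than 4 SD below the library mean, with starting fluorescence not abnormally high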;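 note: negative B-score means reduced calcium response which marks RGS4 activation or potentiation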
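Test system: HEK293 cells with stable M3R and inducible RGS4; also added: carbachol at ECmax as muscarinic agonist stimulus; schedule: dye loading 30 min 37 °C, buffer rest 30 min RT; technique: kinetic calcium fluorescence imaging with Fluo4-AM dye, 2 µM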
RGS4 act valid – confirmation of RGS4 activators. HEK293 M3R/RGS4 inducible, carbachol calcium flux Fluo4. inhibition, % at 10 µM. shares compounds with RGS4 pot. 1,100 compounds, 89% hits;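 active = inhibition above 3 SD of the buffer control wells, cut at about 41% in these data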;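 note: signal is the integrated peak-minus-minimum Fluo4 fluorescence over baseline ratio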
RGS4 act ctr – activity in cells without induced RGS4 expression; shares compounds with RGS4 pot; HEK293 M3R non-induced RGS4, Fluo4 calcium flux; after carbachol challenge at its EC90; inhibition, % at 10 µM; 1,100 compounds, 82% hits;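 active = inhibition exceeding 3 SD of buffer-only control wells, cut at about 26% in these data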;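 note: percent drop in integrated peak-minus-baseline over baseline Fluo4 ratio after carbachol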
RGS4 inh valid – RGS4 inhibitor validation; shares compounds with RGS4 inh; calcium response, % at 10 µM; 1,700 compounds, 65% hits; HEK293 M3R/RGS4, carbachol calcium Fluo-4 fluorescence; carbachol added at its EC20; 0 = buffer wells, 100 = carbachol control;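 active = duplicate-averaged calcium response above the buffer-only control mean plus 5 SD of those controls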;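 note: integrated fluorescence ratio F max minus min over baseline F0; higher response in RGS4-induced cells means RGS4 inhibition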
RGS4 uninduced – non-induced cell nonspecific activity of RGS4 inhibitors; shares compounds with RGS4 inh; HEK293 M3R non-induced, carbachol calcium Fluo-4; submaximal (EC20) carbachol stimulus; buffer wells 0%, carbachol control wells 100%; activity (percent), % at 10 µM; 1,900 compounds, 20% hits; call rule not given here;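 note: RGS4 induction absent so cells express M3R without RGS4; higher means more calcium signal and flags a non-specific hit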
M3R basal Ca ctr – second counter-screen for RGS4 inhibitors: non-induced cells without carbachol; AID 493001; HEK293 M3R/RGS4 non-induced, Fluo-4 calcium, no carbachol; normalised: buffer wells 0%, carbachol wells 100%; shares compounds with RGS4 inh; 1,900 compounds, 22% hits; calcium response (agonist-mode artifact), % at 10 µM;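 active = duplicate-averaged calcium rise in uninduced cells above buffer wells' mean plus 5 SD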
MrgX1 ag confirm – human MrgX1 agonism, re-confirmation screen; MrgX1-HEK293, Fluo-4 calcium fluorescence, FDSS; shares compounds with MrgX1 ag; activation, % at 10 µM; 600 compounds, 78% hits;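 active = calcium signal rise, corrected for plate position, at least 3 library SD high, with starting brightness within 5 such deviations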
MrgX1 antag conf – confirmation of human MrgX1 receptor antagonists; shares compounds with MrgX1 antag; MrgX1-HEK293, BAM8-22 calcium flux, Fluo-4; stronger effect = lower value; remaining BAM8-22 calcium response % of control (stronger effect = lower value), % at 10 µM; 2,300 compounds, 19% hits;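 active = remaining agonist calcium response no higher than 100% minus 3 SD of agonist-only control wells, with starting fluorescence near control levels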;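 note: agonist BAM8-22 given at a near maximal EC90 to ECmax level; peak minus minimum fluorescence divided by baseline after agonist addition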
HEK293 Ca flux – counter-screen for MrgX1 antagonists: effect in parental HEK293 cells; shares compounds with MrgX1 antag; Fluo-4 calcium fluorescence, FDSS; fluorescence ratio F(max-min)/F0 at 10 µM; 4,000 compounds, 2% hits;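 active = duplicate-averaged calcium fluorescence ratio at least three times the standard deviation of buffer wells, a nonspecific response in parental cells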
HEK293 Ca counter – activity in parental HEK293 cells without MrgX1; shares compounds with MrgX1 antag; parental HEK293 calcium flux, Fluo-4 fluorescence ratio; stronger effect = higher value; fluorescence ratio F(max-min)/F0 at 10 µM; 4,000 compounds, 0.4% hits; AID 624114;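 active = calcium fluorescence ratio, averaged over duplicates, at least 3 SD of the buffer-well ratio, meaning a nonspecific response in receptor-free cells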;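 note: untransfected parental HEK293 lacking MrgX1 used as counterscreen for MrgX1 allosteric activators; fluorescence change taken during the second addition on a kinetic imager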
HEK293 Ca cntr2 – activity in parental HEK293 cells lacking MrgX1 receptor; shares compounds with MrgX1 antag; Fluo-4 calcium fluorescence (FDSS); stronger effect = higher value; fluorescence ratio F(max-min)/F0 at 10 µM; 4,000 compounds, 8.7% hits; AID 624115;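 active = calcium fluorescence ratio at least three times the spread of buffer wells, meaning a non-specific response in parental cells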
Each line names hits and unclear results; the compound was inactive in the other large screens (follow-up assays come after a bar, where shown).

O=C(Nc1ccc2oc(-c3cccc4ccccc34)nc2c1)c1ncn[nH]1	none
Cc1cc(C)c2[nH]c(=O)c(C(c3nnnn3C(C)(C)C)N(Cc3ccco3)CC3CCCO3)cc2c1 (stereo not drawn)	none | RGS4 inh valid inactive | RGS4 uninduced inactive | M3R basal Ca ctr inactive
COc1cc(/C=C2/C(=N)N3C(SC)=NSC3=NC2=O)ccc1OC(=O)c1ccco1	MrgX1 ag 71 | MrgX1 ag confirm 227% | HEK293 Ca flux inactive | HEK293 Ca counter inactive | HEK293 Ca cntr2 48
Brc1ccc(C2Nc3cccc4cccc(c34)N2)s1	none (no result: RGS4 inh, RGS4 pot)
Cc1ccc(S(=O)(=O)N2CCN(C(=O)C3=COCCO3)CC2)cc1C	none
CCN(CC)CCOC(=O)c1c(C)oc2ccc(OC)cc12	MrgX1 antag -5.17, RGS4 pot -7.83 | RGS4 act valid 67.0 | RGS4 act ctr 83.8 | MrgX1 antag conf inactive | HEK293 Ca flux inactive | HEK293 Ca counter inactive | HEK293 Ca cntr2 inactive
O=S(=O)(Nc1cc2nc3ccccc3nc2n1Cc1ccccc1)c1ccc(Cl)cc1	MrgX1 ag 44.6, RGS4 pot -14.3 | RGS4 act valid 94.0 | RGS4 act ctr 88.3 | MrgX1 ag confirm inactive | HEK293 Ca flux 0.037 | HEK293 Ca counter inactive | HEK293 Ca cntr2 inactive
Cc1cccc(NC(=O)c2sc3nc(-c4ccccc4)cn3c2C)n1	none
CC1CN(S(=O)(=O)c2cccc(C(=O)N(Cc3nnc(-c4ccccc4Cl)o3)C3CC3)c2)CC(C)O1 (stereo not drawn)	none
Cc1nc(Nc2nc(CSc3nc4ccccc4[nH]3)cc(=O)[nH]2)nc2ccccc12	MrgX1 antag -5.2, RGS4 pot -13 | RGS4 act valid 62 | RGS4 act ctr inactive | MrgX1 antag conf 83% | HEK293 Ca flux inactive | HEK293 Ca counter inactive | HEK293 Ca cntr2 inactive
Cn1c(SCC(=O)Nc2ccccc2)nc2ccccc2c1=O	none
COc1ccc(C2=NC(C)(C)Cc3cc(OC)c(OC)cc32)cc1	none
COCCCNC(=S)N(CCCO)Cc1cc2cc3c(cc2[nH]c1=O)OCO3	none | RGS4 uninduced inactive | M3R basal Ca ctr inactive
CCC1=NN2C(=N)/C(=C/c3ccc(OS(=O)(=O)c4ccc(C)cc4)c(OC)c3)C(=O)N=C2S1	none
Cc1cc(N2CCCCC2)nc2ccc(NC(=O)c3ccc(Br)o3)cc12	MrgX1 antag -6.88, RGS4 pot -7.73 | RGS4 act valid 71.5 | RGS4 act ctr 83.8 | MrgX1 antag conf inactive | HEK293 Ca flux inactive | HEK293 Ca counter inactive | HEK293 Ca cntr2 inactive
Cc1cnnn1-c1ccc(C(=O)CCl)cc1	MrgX1 ag 28, RGS4 inh 11 | RGS4 inh valid 86% | RGS4 uninduced 38% | M3R basal Ca ctr 19% | MrgX1 ag confirm 252% | HEK293 Ca flux inactive | HEK293 Ca counter inactive | HEK293 Ca cntr2 48
COC(=O)Nc1ccc(=O)n(Cc2c(Cl)cccc2Cl)c1	none | RGS4 uninduced inactive | M3R basal Ca ctr inactive
CCOC(=O)Cc1csc(NC(=O)c2sc3nc4c(C)cc(C)cc4cc3c2N)n1	MrgX1 antag -9.24, RGS4 pot -8.6 | RGS4 act valid 83.5 | RGS4 act ctr 63.3 | MrgX1 antag conf inactive | HEK293 Ca flux inactive | HEK293 Ca counter inactive | HEK293 Ca cntr2 inactive
CCN(CC)CC#CCC(O)(c1ccccc1)C1CCCC1 (stereo not drawn)	MrgX1 antag -8.7, RGS4 pot -7.92 | RGS4 act valid 94.0 | RGS4 act ctr 90.8 | MrgX1 antag conf inactive | HEK293 Ca flux inactive | HEK293 Ca counter inactive | HEK293 Ca cntr2 inactive
c1ccc2c(c1)CNc1ccccc1C2	MrgX1 ag 30 | MrgX1 ag confirm 224% | HEK293 Ca flux inactive | HEK293 Ca counter inactive | HEK293 Ca cntr2 inactive
Cc1ccc(O)c(C(=O)c2cnc3c(c2)COc2ccccc2-3)c1	MrgX1 antag -10.1, RGS4 pot -9.29 | RGS4 act valid 85.5 | RGS4 act ctr 88.3 | MrgX1 antag conf inactive | HEK293 Ca flux inactive | HEK293 Ca counter inactive | HEK293 Ca cntr2 inactive
COc1ccc(CNC(=O)CCn2c(=O)oc3ccccc32)c(OC)c1	none
COC(=O)C1=C(CS(=O)(=O)c2cc(Cl)ccc2OC)NC(=O)NC1c1ccc(O)c(OC)c1 (stereo not drawn)	none
Cc1ccc(Cl)cc1N1CCN(C(=O)c2ccc(CS(=O)Cc3ccc(Cl)cc3)o2)CC1 (stereo not drawn)	none
CC(=O)N1CCc2cc(Br)cc(S(=O)(=O)NCCCN3CCC(C)CC3)c21	none (no result: RGS4 inh, RGS4 pot)
C=CCn1c(SCCN2CCCC2)nc2c([nH]c3ccccc32)c1=O	MrgX1 antag -4.6, RGS4 pot -8.4 | RGS4 act valid 64 | RGS4 act ctr inactive | MrgX1 antag conf inactive | HEK293 Ca flux inactive | HEK293 Ca counter inactive | HEK293 Ca cntr2 inactive
CCOCCCNC(=O)CN1C(=O)COc2ccc(S(=O)(=O)N3CCCC3)cc21	none | RGS4 uninduced inactive | M3R basal Ca ctr inactive
O=C(c1ccc(=O)[nH]c1)N1CCCc2ccccc21	none

High-throughput results (PubChem BioAssay)
